{"data": "Experimental data of several laboratories", "organism": "Staphylococcus aureus", "observed": "microbial growth"}
{"SMILES": "COC(=O)c1cc(-c2cccc(NC(=S)NC3CCCCC3)c2)on1", "assay": "broth dilution", "test system": "ATCC29213", "MIC": "> 64 µg/mL"}
{"SMILES": "C=C(NC(=O)C(=C)NC(=O)c1csc(C2=N[C@@H]3c4csc(n4)[C@H]4NC(=O)c5csc(n5)[C@H]([C@](C)(O)[C@@H](C)O)NC(=O)[C@H]5CSC(=N5)/C(=C/C)NC(=O)[C@H]([C@@H](C)O)NC(=O)c5csc(n5)[C@]3(CC2)NC(=O)[C@H](C)NC(=O)C(=C)NC(=O)[C@H](C)NC(=O)[C@H]([C@@H](C)CC)N[C@@H]2C=Cc3c([C@H](C)O)cc(nc3[C@H]2O)C(=O)O[C@@H]4C)n1)C(N)=O", "test system": "MRSA", "MIC": "0.12 µg/mL"}
{"SMILES": "CC(c1ccc(Cl)c(Cl)c1)n1cnc2cc3c(cc21)CCC3 (stereo not shown)", "MIC": "3.1 to 6.3 µg/mL"}
{"SMILES": "COc1ccc(-c2nc3ccccc3n2Cc2ccccc2)cc1OC", "assay": "broth dilution", "test system": "ATCC43300 MRSA", "setting": "drug-resistant strain", "MIC": "8 µg/mL"}
{"SMILES": "CCCCCCCCCCCC(=O)C(F)(F)P(=O)(O)O", "test system": "ATCC33591 MRSA", "setting": "drug-resistant strain", "MIC": "> 200 µg/mL"}
{"SMILES": "CCC(CC)c1cc(CCN2CCCN(Cc3ccc(C(F)(F)F)cc3)CC2)nc(-c2ccncc2)n1", "test system": "ATCCBAA1720", "setting": "drug-resistant strain, clinical isolate", "MIC": "6 µg/mL"}
{"SMILES": "COC(=O)c1cccc(Oc2ccc(NC(=O)Nc3ccc(Cl)c(C(F)(F)F)c3)cc2)c1", "test system": "NCTC8325", "MIC": "0.5 µM"}
{"SMILES": "Cc1ccc2[nH]c3c(c2c1)CCCC3NCCc1ccc(Br)cc1 (stereo not shown)", "assay": "broth dilution", "test system": "VISA", "MIC": "4 µg/mL"}
{"SMILES": "C=CCCCCCCCCC(=O)C(F)(F)P(=O)(O)O", "test system": "ATCC33591 MRSA", "setting": "drug-resistant strain", "MIC": "> 200 µg/mL"}
{"SMILES": "O=[N+]([O-])c1cccc(-c2nc3ccccc3[nH]2)c1", "assay": "broth dilution", "test system": "ATCC43300 MRSA", "setting": "drug-resistant strain", "MIC": "64 µg/mL"}
{"SMILES": "CC1(C)CC[C@]2(C(=O)O)CC[C@]3(C)C(=CC[C@@H]4[C@@]5(C)CC[C@H](O)C(C)(C)[C@@H]5CC[C@]43C)[C@@H]2C1", "test system": "83254", "MIC": "64 µg/mL"}
{"SMILES": "COC(=O)c1cc(-c2cccc(NC(=S)Nc3ccc(OC)cc3)c2)on1", "assay": "broth dilution", "test system": "ATCC29213", "MIC": "> 64 µg/mL"}
{"SMILES": "CC(C)(C)c1cc(NC(=O)Nc2ccc(Oc3ccncc3)cc2)no1", "test system": "NCTC8325", "MIC": "100 µM"}
{"SMILES": "Oc1cc(Cl)ccc1Oc1ccc(Cl)cc1Cl", "MIC": "1.8 µg/mL"}
{"SMILES": "COC(=O)c1cc(-c2cccc(NC(=O)Nc3cc(OC)ccc3OC)c2)on1", "assay": "broth dilution", "test system": "ATCC29213", "MIC": "> 64 µg/mL"}
{"SMILES": "CN[C@H](CC(C)C)C(=O)N[C@H]1C(=O)N[C@@H](CC(N)=O)C(=O)N[C@H]2C(=O)N[C@H]3C(=O)N[C@H](C(=O)N[C@H](C(=O)O)c4cc(O)cc(O)c4-c4cc3ccc4O)[C@H](O)c3ccc(c(Cl)c3)Oc3cc2cc(c3O[C@@H]2O[C@H](CO)[C@@H](O)[C@H](O)[C@H]2O[C@H]2C[C@](C)(N)[C@H](O)[C@H](C)O2)Oc2ccc(cc2Cl)[C@H]1O", "assay": "broth dilution", "test system": "ATCCBAA44", "setting": "drug-resistant strain", "MIC": "1 µg/mL"}
{"SMILES": "Cc1ccc2nc(-c3c(F)cccc3Cl)[nH]c2c1", "assay": "broth dilution", "test system": "ATCC43300 MRSA", "setting": "drug-resistant strain", "MIC": "64 µg/mL"}
{"SMILES": "CC(C)C[C@H](NC(=O)[C@@H](NC(=O)N[C@H](C(=O)O)C(C)C)[C@@H]1CCNC(=N)N1)C(=O)NCCCN[C@H](C(=O)O)[C@H](O[C@@H]1O[C@H](CN)[C@@H](O)[C@H]1O)[C@H]1O[C@@H](n2ccc(=O)[nH]c2=O)[C@H](O)[C@@H]1O", "test system": "NEWMAN", "MIC": "> 80 µg/mL"}
{"SMILES": "CN[C@H](CC(C)C)C(=O)N[C@H]1C(=O)N[C@@H](CC(N)=O)C(=O)N[C@H]2C(=O)N[C@H]3C(=O)N[C@H](C(=O)N[C@H](C(=O)O)c4cc(O)cc(O)c4-c4cc3ccc4O)[C@H](O)c3ccc(c(Cl)c3)Oc3cc2cc(c3O[C@@H]2O[C@H](CO)[C@@H](O)[C@H](O)[C@H]2O[C@H]2C[C@](C)(N)[C@H](O)[C@H](C)O2)Oc2ccc(cc2Cl)[C@H]1O", "test system": "NEWMAN", "MIC": "1 µg/mL"}
{"SMILES": "COC(=O)c1cc(-c2cccc(NC(=S)Nc3ccc(Cl)cc3)c2)on1", "assay": "broth dilution", "test system": "ATCC29213", "MIC": "> 64 µg/mL"}
{"SMILES": "CCCCCCCCCC(=O)N[C@@H](Cc1c[nH]c2ccccc12)C(=O)N[C@H](CC(N)=O)C(=O)N[C@@H](CC(=O)O)C(=O)N[C@@H]1C(=O)NCC(=O)N[C@@H](CCCN)C(=O)N[C@@H](CC(=O)O)C(=O)N[C@H](C)C(=O)N[C@@H](CC(=O)O)C(=O)NCC(=O)N[C@H](CO)C(=O)N[C@@H]([C@H](C)CC(=O)O)C(=O)N[C@@H](CC(=O)c2ccccc2N)C(=O)O[C@@H]1C", "assay": "broth dilution", "test system": "USA300", "setting": "drug-resistant strain", "MIC": "0.5 µg/mL"}
{"SMILES": "CCCCCCCCCCCCCCCC(=O)N(C)[C@H](CO)C(=O)N[C@H](C)C(=O)NCC(=O)N(C)[C@@H]1C(=O)N[C@@H](C)C(=O)N[C@H](C(=O)O)Cc2ccc(O)c(c2)-c2cc1ccc2O", "test system": "MRSA", "MIC": "25 µg/mL"}
{"SMILES": "Cc1cccc2nc(-c3ccc([N+](=O)[O-])o3)[nH]c12", "assay": "broth dilution", "test system": "ATCC700699 MRSA", "setting": "drug-resistant strain", "MIC": "2 µg/mL"}
{"SMILES": "COc1cccc(OC)c1C(=O)N[C@@H]1C(=O)N2[C@@H]1SC(C)(C)[C@@H]2C(=O)O", "test system": "ATCCBAA1720", "setting": "drug-resistant strain, clinical isolate", "MIC": "> 64 µg/mL"}
{"SMILES": "Cc1ccc2nc(-c3cccnc3)[nH]c2c1", "assay": "broth dilution", "test system": "ATCC43300 MRSA", "setting": "drug-resistant strain", "MIC": "128 µg/mL"}
{"SMILES": "CC(=O)Nc1c2sscc-2[nH]c1=O", "test system": "MRSA", "setting": "drug-resistant strain", "MIC": "2.5 µM"}
{"SMILES": "C[C@@H](O)[C@H]1C(=O)N2C(C(=O)O)=C(S[C@@H]3CN[C@H](C(=O)N(C)C)C3)[C@H](C)[C@H]12", "test system": "USA300", "MIC": "1 µg/mL"}
{"SMILES": "O=C(Nc1cccc(-c2cc(C(=O)O)no2)c1)Nc1ccc(Cl)c(Cl)c1", "assay": "broth dilution", "test system": "ATCC29213", "MIC": "> 64 µg/mL"}
{"SMILES": "Clc1ccc(-c2nc3ccccc3[nH]2)cc1", "assay": "broth dilution", "test system": "ATCC43300 MRSA", "setting": "drug-resistant strain", "MIC": "128 µg/mL"}
{"SMILES": "COC(=O)c1cc(-c2cccc(NC(=S)Nc3ccc(C#N)cc3)c2)on1", "assay": "broth dilution", "test system": "ATCC29213", "MIC": "> 64 µg/mL"}
{"SMILES": "COC(=O)c1cc(Oc2ccc(NC(=O)Nc3ccc(Cl)c(C(F)(F)F)c3)cc2)ccn1", "test system": "NCTC8325", "MIC": "3 µM"}
{"SMILES": "CCCCCCCCCCCCCCCC(=O)NS(=O)(=O)Oc1ccc(OC)cc1", "test system": "ATCC33591 MRSA", "setting": "drug-resistant strain", "MIC": "> 200 µg/mL"}
{"SMILES": "CN[C@H](CC(C)C)C(=O)N[C@H]1C(=O)N[C@@H](CC(N)=O)C(=O)N[C@H]2C(=O)N[C@H]3C(=O)N[C@H](C(=O)N[C@H](C(=O)O)c4cc(O)cc(O)c4-c4cc3ccc4O)[C@H](O)c3ccc(c(Cl)c3)Oc3cc2cc(c3O[C@@H]2O[C@H](CO)[C@@H](O)[C@H](O)[C@H]2O[C@H]2C[C@](C)(N)[C@H](O)[C@H](C)O2)Oc2ccc(cc2Cl)[C@H]1O", "assay": "broth dilution", "test system": "BAA44 MRSA", "setting": "drug-resistant strain", "MIC": "0.59 µM"}
{"SMILES": "Cc1onc(-c2ccccc2)c1C(=O)N[C@@H]1C(=O)N2[C@@H]1SC(C)(C)[C@@H]2C(=O)O", "assay": "broth dilution", "test system": "MRSA", "MIC": "32 µg/mL"}
{"SMILES": "CCCCCC/C=C\\CCCCCCCCCC(=O)CP(=O)(O)O", "test system": "ATCC33591 MRSA", "setting": "drug-resistant strain", "MIC": "100 µg/mL"}
{"SMILES": "CCCCCCNC(=S)Nc1cccc(-c2cc(C(=O)OC)no2)c1", "assay": "broth dilution", "test system": "ATCC29213", "MIC": "> 64 µg/mL"}
{"SMILES": "Cc1ccc2[nH]c3c(c2c1)CCCC3NCCc1ccc(O)cc1 (stereo not shown)", "assay": "broth dilution", "test system": "MRSA USA300", "MIC": "16 µg/mL"}
{"SMILES": "c1ccc2c(-c3nc4ccccc4[nH]3)c3ccccc3cc2c1", "assay": "broth dilution", "test system": "ATCC43300 MRSA", "setting": "drug-resistant strain", "MIC": "64 µg/mL"}
{"SMILES": "CN[C@H](CC(C)C)C(=O)N[C@H]1C(=O)N[C@@H](CC(N)=O)C(=O)N[C@H]2C(=O)N[C@H]3C(=O)N[C@H](C(=O)N[C@H](C(=O)O)c4cc(O)cc(O)c4-c4cc3ccc4O)[C@H](O)c3ccc(c(Cl)c3)Oc3cc2cc(c3O[C@@H]2O[C@H](CO)[C@@H](O)[C@H](O)[C@H]2O[C@H]2C[C@](C)(N)[C@H](O)[C@H](C)O2)Oc2ccc(cc2Cl)[C@H]1O", "test system": "ATCC33592", "setting": "drug-resistant strain", "MIC": "0.39 µg/mL"}
{"SMILES": "Cc1ccc2nc(-c3ccco3)[nH]c2c1", "assay": "broth dilution", "test system": "ATCC43300 MRSA", "setting": "drug-resistant strain", "MIC": "256 µg/mL"}
{"SMILES": "CC(=O)c1ccc(NC(=O)Nc2ccc(Cl)c(C(F)(F)F)c2)cc1", "test system": "NCTC8325", "MIC": "30 µM"}
{"SMILES": "CCCCCCCCCCCCCCCC(=O)CP(=O)(O)O", "test system": "ATCC33591 MRSA", "setting": "drug-resistant strain", "MIC": "100 µg/mL"}
{"SMILES": "CCC1C(=NOCc2cc(-c3ccc(Cl)cc3)no2)CC(c2ccccc2)OC1c1ccccc1 (stereo not shown)", "assay": "broth dilution", "test system": "MTCC96", "setting": "24 h", "MIC": "50 µg/mL"}
{"SMILES": "Cc1ccc2nc(-c3ccccc3O)[nH]c2c1", "assay": "broth dilution", "test system": "ATCC43300 MRSA", "setting": "drug-resistant strain", "MIC": "256 µg/mL"}
{"SMILES": "COC(=O)c1cc(-c2cccc(NC(=O)Nc3ccc(Cl)c(Cl)c3)c2)on1", "assay": "broth dilution", "test system": "ATCC29213", "MIC": "> 64 µg/mL"}
{"SMILES": "CC1=C(C(=O)O)N2C(=O)[C@@H](NC(=O)[C@H](N)C3=CCC=CC3)[C@H]2SC1", "test system": "USA300", "MIC": "128 µg/mL"}
